# Data taken from ChEMBL document CHEMBL4689842, “EUbOPEN Chemogenomics Library wave 1” (2021).
# Tested on: U2OS
# Experiment: Multiplex assay against U2OS
# Format: toxicity, cell-based
# Settings: human
# Procedure, shortened: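 Live cells were stained at seeding with Hoechst33342, BioTracker Green Microtubule Cytoskeleton Dye, MitoTracker Red and Annexin V Alexa Fluor 680. Following compound addition, they were imaged on a CQ1 microscope at 37°C and 5% CO2 and gated by CellPathfinder machine learning into Hoechst high-intensity objects or normal cells, with normal cells split into healthy, pyknosed or fragmented nuclei and pyknosed cells into mitotic or apoptotic. Tubulin, mitochondrial-mass and membrane-permeability phenotypes are per cents of healthy-nucleus cells.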
# [1] = 12 h, 1 µM, compound concentration 1 uM, replicate 1
# [2] = 12 h, 1 µM, compound concentration 1 uM, replicate 2
# [3] = 12 h, 10 µM, compound concentration 10 uM, replicate 1
# [4] = 12 h, 10 µM, compound concentration 10 uM, replicate 2
# [5] = 24 h, 1 µM, compound concentration 1 uM, replicate 1
# [6] = 24 h, 1 µM, compound concentration 1 uM, replicate 2
# [7] = 24 h, 10 µM, compound concentration 10 uM, replicate 1
# [8] = 24 h, 10 µM, compound concentration 10 uM, replicate 2
# [9] = 48 h, 1 µM, compound concentration 1 uM, replicate 1
# [10] = 48 h, 1 µM, compound concentration 1 uM, replicate 2
# [11] = 48 h, 10 µM, compound concentration 10 uM, replicate 1
# [12] = 48 h, 10 µM, compound concentration 10 uM, replicate 2
smiles,measurement,setting,value
Cc1csc2c(N[C@@H](C)CN3CCN(S(=O)(=O)c4ccc(Cl)c(Cl)c4)CC3)ncnc12,Population Apoptotic (%),[1],70%
same,Population Fragmented Nuclei (%),[1],14%
same,Population Healthy Nuclei (%),[1],66%
same,Population Hoechst High Intensity Objects (%),[1],8%
same,Population Membrane Permeable-Phenotype (%),[1],4%
same,Population Mitochondria Different-Phenotype (%),[1],31%
same,Population Mitotic Cells (%),[1],30%
same,Population Normal (%),[1],91%
same,Population Pyknosed Nuclei (%),[1],19%
same,Population Tubulin-Different-Phenotype (%),[1],50%
same,Total Cell Count,[1],158
same,Population Apoptotic (%),[2],16%
same,Population Fragmented Nuclei (%),[2],5%
same,Population Healthy Nuclei (%),[2],84%
same,Population Hoechst High Intensity Objects (%),[2],5%
same,Population Membrane Permeable-Phenotype (%),[2],6%
same,Population Mitochondria Different-Phenotype (%),[2],33%
same,Population Mitotic Cells (%),[2],83%
same,Population Normal (%),[2],95%
same,Population Pyknosed Nuclei (%),[2],10%
same,Population Tubulin-Different-Phenotype (%),[2],47%
same,Total Cell Count,[2],48
same,Population Apoptotic (%),[3],53%
same,Population Fragmented Nuclei (%),[3],15%
same,Population Healthy Nuclei (%),[3],57%
same,Population Hoechst High Intensity Objects (%),[3],9%
same,Population Membrane Permeable-Phenotype (%),[3],55%
same,Population Mitochondria Different-Phenotype (%),[3],100%
same,Population Mitotic Cells (%),[3],46%
same,Population Normal (%),[3],90%
same,Population Pyknosed Nuclei (%),[3],27%
same,Population Tubulin-Different-Phenotype (%),[3],100%
same,Total Cell Count,[3],114
same,Population Apoptotic (%),[4],75%
same,Population Fragmented Nuclei (%),[4],12%
same,Population Healthy Nuclei (%),[4],67%
same,Population Hoechst High Intensity Objects (%),[4],4%
same,Population Membrane Permeable-Phenotype (%),[4],56%
same,Population Mitochondria Different-Phenotype (%),[4],98%
same,Population Mitotic Cells (%),[4],25%
same,Population Normal (%),[4],95%
same,Population Pyknosed Nuclei (%),[4],19%
same,Population Tubulin-Different-Phenotype (%),[4],98%
same,Total Cell Count,[4],60
same,Population Apoptotic (%),[5],73%
same,Population Fragmented Nuclei (%),[5],7%
same,Population Healthy Nuclei (%),[5],78%
same,Population Hoechst High Intensity Objects (%),[5],8%
same,Population Membrane Permeable-Phenotype (%),[5],10%
same,Population Mitochondria Different-Phenotype (%),[5],27%
same,Population Mitotic Cells (%),[5],26%
same,Population Normal (%),[5],91%
same,Population Pyknosed Nuclei (%),[5],13%
same,Population Tubulin-Different-Phenotype (%),[5],45%
same,Total Cell Count,[5],175
same,Population Apoptotic (%),[6],60%
same,Population Fragmented Nuclei (%),[6],11%
same,Population Healthy Nuclei (%),[6],73%
same,Population Hoechst High Intensity Objects (%),[6],4%
same,Population Membrane Permeable-Phenotype (%),[6],11%
same,Population Mitochondria Different-Phenotype (%),[6],25%
same,Population Mitotic Cells (%),[6],40%
same,Population Normal (%),[6],95%
same,Population Pyknosed Nuclei (%),[6],14%
same,Population Tubulin-Different-Phenotype (%),[6],23%
same,Total Cell Count,[6],64
same,Population Apoptotic (%),[7],95%
same,Population Fragmented Nuclei (%),[7],18%
same,Population Healthy Nuclei (%),[7],44%
same,Population Hoechst High Intensity Objects (%),[7],5%
same,Population Membrane Permeable-Phenotype (%),[7],75%
same,Population Mitochondria Different-Phenotype (%),[7],100%
same,Population Mitotic Cells (%),[7],4%
same,Population Normal (%),[7],94%
same,Population Pyknosed Nuclei (%),[7],36%
same,Population Tubulin-Different-Phenotype (%),[7],100%
same,Total Cell Count,[7],119
same,Population Apoptotic (%),[8],80%
same,Population Fragmented Nuclei (%),[8],15%
same,Population Healthy Nuclei (%),[8],57%
same,Population Hoechst High Intensity Objects (%),[8],4%
same,Population Membrane Permeable-Phenotype (%),[8],80%
same,Population Mitochondria Different-Phenotype (%),[8],97%
same,Population Mitotic Cells (%),[8],19%
same,Population Normal (%),[8],95%
same,Population Pyknosed Nuclei (%),[8],26%
same,Population Tubulin-Different-Phenotype (%),[8],97%
same,Total Cell Count,[8],72
same,Population Apoptotic (%),[9],77%
same,Population Fragmented Nuclei (%),[9],8%
same,Population Healthy Nuclei (%),[9],79%
same,Population Hoechst High Intensity Objects (%),[9],3%
same,Population Membrane Permeable-Phenotype (%),[9],8%
same,Population Mitochondria Different-Phenotype (%),[9],16%
same,Population Mitotic Cells (%),[9],22%
same,Population Normal (%),[9],96%
same,Population Pyknosed Nuclei (%),[9],11%
same,Population Tubulin-Different-Phenotype (%),[9],30%
same,Total Cell Count,[9],243
same,Population Apoptotic (%),[10],25%
same,Population Fragmented Nuclei (%),[10],12%
same,Population Healthy Nuclei (%),[10],82%
same,Population Hoechst High Intensity Objects (%),[10],4%
same,Population Mitochondria Different-Phenotype (%),[10],12%
same,Population Mitotic Cells (%),[10],75%
same,Population Normal (%),[10],95%
same,Population Pyknosed Nuclei (%),[10],4%
same,Population Tubulin-Different-Phenotype (%),[10],20%
same,Total Cell Count,[10],89
same,Population Apoptotic (%),[11],87%
same,Population Fragmented Nuclei (%),[11],25%
same,Population Healthy Nuclei (%),[11],30%
same,Population Hoechst High Intensity Objects (%),[11],8%
same,Population Membrane Permeable-Phenotype (%),[11],78%
same,Population Mitochondria Different-Phenotype (%),[11],96%
same,Population Mitotic Cells (%),[11],12%
same,Population Normal (%),[11],91%
same,Population Pyknosed Nuclei (%),[11],43%
same,Population Tubulin-Different-Phenotype (%),[11],100%
same,Total Cell Count,[11],159
same,Population Apoptotic (%),[12],92%
same,Population Fragmented Nuclei (%),[12],15%
same,Population Healthy Nuclei (%),[12],50%
same,Population Hoechst High Intensity Objects (%),[12],7%
same,Population Membrane Permeable-Phenotype (%),[12],84%
same,Population Mitochondria Different-Phenotype (%),[12],97%
same,Population Mitotic Cells (%),[12],7%
same,Population Normal (%),[12],92%
same,Population Pyknosed Nuclei (%),[12],34%
same,Population Tubulin-Different-Phenotype (%),[12],97%
same,Total Cell Count,[12],91
